Experimental data taken from ChEMBL document CHEMBL1151946, “Doxazosin-related alpha1-adrenoceptor antagonists with prostate antitumor activity” (J Med Chem, 2009).
The source made the active and inactive calls. The rule behind the calls is not given here.

Legend:
DU-145 [1] = assay: Cytotoxicity against human DU145 cells after 72 hrs by CellTitter-Glo luminescent cell viability assay; assay type: functional, cell-based; conditions: DU-145, 72 h
[2] = target: T1, Alpha-1B adrenergic receptor (Homo sapiens, UniProt P35368); assay: Displacement of [3H]prazosin from human Alpha-1B adrenoceptor expressed in CHO cells; assay type: cell-based
T1 sequence (P35368 whole entry): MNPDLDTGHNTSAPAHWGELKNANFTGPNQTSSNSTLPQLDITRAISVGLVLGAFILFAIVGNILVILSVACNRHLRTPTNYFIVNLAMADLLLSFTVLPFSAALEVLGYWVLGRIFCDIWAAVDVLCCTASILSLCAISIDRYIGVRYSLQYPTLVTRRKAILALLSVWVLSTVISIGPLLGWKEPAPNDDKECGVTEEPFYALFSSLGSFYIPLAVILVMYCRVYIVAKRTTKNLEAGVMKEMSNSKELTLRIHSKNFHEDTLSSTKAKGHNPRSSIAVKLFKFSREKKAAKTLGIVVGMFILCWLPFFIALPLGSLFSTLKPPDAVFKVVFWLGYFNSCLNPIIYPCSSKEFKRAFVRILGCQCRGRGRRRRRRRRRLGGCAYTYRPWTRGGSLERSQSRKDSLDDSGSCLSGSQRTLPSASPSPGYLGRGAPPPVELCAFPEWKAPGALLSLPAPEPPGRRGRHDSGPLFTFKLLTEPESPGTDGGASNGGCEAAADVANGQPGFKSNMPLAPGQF
In short: (§1)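 Radioligand competition binding used [3H]prazosin on membranes of CHO cells expressing human α1a, α1b or α1d adrenoceptor. IC50 values were converted to pKi by the Cheng-Prusoff equation. Data come from two to three experiments run in triplicate, agreeing within ±20%.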

PC-3 [3] = assay: Antitumor activity against human PC3 cells xenografted in NU/NU mouse at 0.3 mg/kg, po after 21 days relative to control; assay type: functional
In short: (§2)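 Male nude mice carried subcutaneous left-flank tumors from injected PC-3 cells. Drug was given orally once daily for 21 consecutive days. There were five groups of six mice, treated and control. Tumor growth is reported as mean ± SEM, analysed by ANOVA and Student t-test against control.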

NHDF [4] = assay: Cytotoxicity against human NHDF cells after 72 hrs by CellTitter-Glo luminescent cell viability assay; assay type: functional, cell-based
PC-3 [5] = assay: Antiangiogenic activity in human PC3 cells xenografted in NU/NU mouse assessed as reduction vascularization at 1 mg/kg by immunohistochemistry; assay type: functional, organism-based; parameters: dose 1 mg/kg
In short: (§3)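 Vascularization of PC-3 flank tumors from nude mice dosed orally was assessed by immunohistochemistry with rat anti-mouse CD31 monoclonal antibody as endothelial marker. Doses were 0.3, 1 and 3 mg/kg.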

PC-3 [6] = assay: Antiangiogenic activity in human PC3 cells xenografted in NU/NU mouse assessed as reduction vascularization at 3 mg/kg by immunohistochemistry; assay type: functional, organism-based; parameters: dose 3 mg/kg; in short: as §3
PC-3 [7] = assay: Induction of apoptosis in human PC3 cells assessed as caspase 3/7 activation after 24 hrs by Caspase-Glo 3/7 assay; assay type: functional, cell-based; conditions: PC-3, 24 h
[8] = target: T2, Alpha-1A adrenergic receptor (Rattus norvegicus) (UniProt P43140); assay: Antagonist activity at rat alpha1A adrenoceptor assessed as inhibition if norepinephrine-induced contraction of vas deference; assay type: functional
T2 sequence (whole entry): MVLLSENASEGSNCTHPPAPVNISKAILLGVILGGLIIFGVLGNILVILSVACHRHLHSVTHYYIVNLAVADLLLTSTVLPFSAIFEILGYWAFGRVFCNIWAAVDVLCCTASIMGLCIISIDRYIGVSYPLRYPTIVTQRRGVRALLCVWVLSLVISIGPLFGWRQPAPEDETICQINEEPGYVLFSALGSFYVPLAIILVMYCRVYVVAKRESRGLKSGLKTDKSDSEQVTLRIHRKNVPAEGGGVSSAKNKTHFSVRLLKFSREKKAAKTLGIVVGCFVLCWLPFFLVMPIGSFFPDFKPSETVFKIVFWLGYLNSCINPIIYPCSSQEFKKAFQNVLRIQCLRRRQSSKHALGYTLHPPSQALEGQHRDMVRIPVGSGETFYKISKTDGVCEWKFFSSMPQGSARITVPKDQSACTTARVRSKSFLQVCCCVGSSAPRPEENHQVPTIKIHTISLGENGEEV
In short: (§4)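 Isolated rat tissue contraction assay. The α1A response used vas deferens with (-)-noradrenaline as agonist, α1D used thoracic aorta with (-)-noradrenaline, and α1B used spleen with (-)-phenylephrine. pA2 values are means ± SEM over three antagonist concentrations, each tested at least four times. Where the Schild slope differed from unity, pKB was calculated by van Rossum at the lowest antagonist concentration giving log(CR−1) ≥0.5.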

PC-3 [9] = assay: Cytotoxicity against human PC3 cells after 72 hrs by CellTitter-Glo luminescent cell viability assay; assay type: functional, cell-based; conditions: PC-3, 72 h
LNCaP [10] = assay: Cytotoxicity against human LNCAP cells after 72 hrs by CellTitter-Glo luminescent cell viability assay; assay type: functional, cell-based
[11] = target: T3, Alpha-1D adrenergic receptor (Rattus norvegicus, UniProt P23944); assay: (§5) Antagonist activity at rat Alpha-1D adrenoceptor assessed as inhibition if norepenephrine-induced contraction of thoracic aorta; assay type: functional, tissue-based; conditions: read-out: pA2 (converted); in short: as §4
T3 sequence (P23944 whole entry): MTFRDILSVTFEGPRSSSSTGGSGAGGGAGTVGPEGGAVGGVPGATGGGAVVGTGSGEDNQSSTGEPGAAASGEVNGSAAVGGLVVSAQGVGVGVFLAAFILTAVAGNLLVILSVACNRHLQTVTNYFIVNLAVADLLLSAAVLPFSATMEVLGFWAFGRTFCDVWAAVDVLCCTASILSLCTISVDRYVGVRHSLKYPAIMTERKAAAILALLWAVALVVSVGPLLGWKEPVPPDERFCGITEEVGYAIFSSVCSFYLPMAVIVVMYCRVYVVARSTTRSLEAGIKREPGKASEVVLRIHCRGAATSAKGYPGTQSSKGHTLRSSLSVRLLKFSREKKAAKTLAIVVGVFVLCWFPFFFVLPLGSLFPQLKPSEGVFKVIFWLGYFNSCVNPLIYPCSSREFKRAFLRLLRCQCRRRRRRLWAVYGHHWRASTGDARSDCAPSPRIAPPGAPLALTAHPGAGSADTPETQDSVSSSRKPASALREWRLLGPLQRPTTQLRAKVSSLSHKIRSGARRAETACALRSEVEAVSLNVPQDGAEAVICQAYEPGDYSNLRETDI

PC-3 [12] = assay: Antitumor activity against human PC3 cells xenografted in NU/NU mouse after 21 days; assay type: functional; in short: as §2
NHDF [13] = assay: Induction of apoptosis in human NHDF cells assessed as caspase 3/7 activation after 24 hrs Caspase-Glo 3/7 assay; assay type: functional, cell-based
[14] = target: T4, Alpha-1D adrenergic receptor (Homo sapiens, UniProt P25100); assay: Displacement of [3H]prazosin from human Alpha-1D adrenoceptor expressed in CHO cells; assay type: cell-based; in short: as §1
T4 sequence (P25100 whole entry): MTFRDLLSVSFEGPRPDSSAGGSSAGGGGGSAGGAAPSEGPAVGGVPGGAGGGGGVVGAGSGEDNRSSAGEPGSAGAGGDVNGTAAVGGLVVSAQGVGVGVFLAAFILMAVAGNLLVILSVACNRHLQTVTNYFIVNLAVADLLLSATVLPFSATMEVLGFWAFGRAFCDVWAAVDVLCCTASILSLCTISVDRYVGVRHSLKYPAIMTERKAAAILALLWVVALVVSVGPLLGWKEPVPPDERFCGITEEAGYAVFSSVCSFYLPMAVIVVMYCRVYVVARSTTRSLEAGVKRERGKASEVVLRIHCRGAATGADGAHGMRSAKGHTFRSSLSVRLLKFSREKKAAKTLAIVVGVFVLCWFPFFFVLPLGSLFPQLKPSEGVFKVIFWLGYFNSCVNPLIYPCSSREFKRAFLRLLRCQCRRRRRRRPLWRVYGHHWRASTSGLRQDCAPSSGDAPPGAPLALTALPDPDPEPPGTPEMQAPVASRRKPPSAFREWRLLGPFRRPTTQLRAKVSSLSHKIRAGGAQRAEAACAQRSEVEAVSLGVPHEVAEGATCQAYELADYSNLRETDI

[15] = target: T5, Alpha-1A adrenergic receptor (Homo sapiens, UniProt P35348); assay: Displacement of [3H]prazosin from human alpha1A adrenoceptor expressed in CHO cells; assay type: cell-based; in short: as §1
T5 sequence (P35348 whole entry): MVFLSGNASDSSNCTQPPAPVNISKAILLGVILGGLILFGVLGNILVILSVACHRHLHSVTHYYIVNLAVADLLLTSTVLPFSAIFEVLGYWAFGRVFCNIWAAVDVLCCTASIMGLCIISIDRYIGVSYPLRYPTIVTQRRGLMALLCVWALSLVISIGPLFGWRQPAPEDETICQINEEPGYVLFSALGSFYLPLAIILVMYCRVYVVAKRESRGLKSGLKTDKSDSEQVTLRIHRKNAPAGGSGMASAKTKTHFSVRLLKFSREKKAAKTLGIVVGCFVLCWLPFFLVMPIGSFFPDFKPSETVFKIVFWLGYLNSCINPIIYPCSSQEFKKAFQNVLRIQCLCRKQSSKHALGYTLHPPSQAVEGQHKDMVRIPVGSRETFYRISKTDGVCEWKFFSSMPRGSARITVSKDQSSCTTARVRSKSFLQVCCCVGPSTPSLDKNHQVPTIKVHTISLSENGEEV

PC-3 [16] = assay: Induction of apoptosis in human PC3 cells xenografted in NU/NU mouse assessed as DNA fragmentation at 0.3 to 3 mg/kg by agarose gel electrophoresis; assay type: functional, organism-based
In short: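 DNA from PC-3 subcutaneous tumors of orally treated nude mice was run on an electrophoretic gel. Apoptosis was scored as a DNA ladder pattern.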

PC-3 [17] = assay: Antiangiogenic activity in human PC3 cells xenografted in NU/NU mouse assessed as reduction vascularization at 0.3 mg/kg by immunohistochemistry; assay type: functional, organism-based; parameters: dose 0.3 mg/kg; in short: as §3
[18] = target: T6, Alpha-1B adrenergic receptor (Rattus norvegicus) (UniProt P15823); assay: Antagonist activity at rat Alpha-1B adrenoceptor assessed as inhibition if phenylephrine-induced contraction of spleen; assay type: functional, tissue-based; in short: as §4
T6 sequence (whole entry): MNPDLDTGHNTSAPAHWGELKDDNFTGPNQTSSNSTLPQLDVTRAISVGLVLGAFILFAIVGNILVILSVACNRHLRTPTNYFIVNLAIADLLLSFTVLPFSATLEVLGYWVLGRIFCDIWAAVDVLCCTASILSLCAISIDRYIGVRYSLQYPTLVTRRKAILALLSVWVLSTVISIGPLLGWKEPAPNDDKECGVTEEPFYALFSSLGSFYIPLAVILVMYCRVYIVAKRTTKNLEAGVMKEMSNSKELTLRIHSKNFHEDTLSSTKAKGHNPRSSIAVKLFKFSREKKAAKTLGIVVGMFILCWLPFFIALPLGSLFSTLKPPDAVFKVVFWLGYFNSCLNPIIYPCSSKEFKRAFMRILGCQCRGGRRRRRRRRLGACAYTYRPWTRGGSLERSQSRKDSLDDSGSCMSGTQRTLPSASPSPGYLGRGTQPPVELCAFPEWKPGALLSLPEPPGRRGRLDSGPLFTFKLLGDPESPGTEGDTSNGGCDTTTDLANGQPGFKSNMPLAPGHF

DU-145 [19] = assay: Induction of apoptosis in human DU145 cells assessed as caspase 3/7 activation after 24 hrs Caspase-Glo 3/7 assay; assay type: functional, cell-based
[20] = target: T7, Alpha-1D adrenergic receptor (Rattus norvegicus) (UniProt P23944); assay: as §5; assay type: functional, tissue-based; in short: as §4
T7 sequence (whole entry): T3 sequence (P23944 whole entry)

LNCaP [21] = assay: Induction of apoptosis in human LNCAP cells assessed as caspase 3/7 activation after 24 hrs Caspase-Glo 3/7 assay; assay type: functional, cell-based

Structure (SMILES) | EC50 (DU-145 [1]) | IC50 (DU-145 [1]) | Ki [2] | EC50 (NHDF [4]) | IC50 (NHDF [4]) | Activity (PC-3 [6]) | EC50 (PC-3 [7]) | pKb [8] | EC50 (PC-3 [9]) | IC50 (PC-3 [9]) | IC50 (LNCaP [10]) | EC50 (NHDF [13]) | Ki [14] | Ki [15] | Activity (PC-3 [16]) | pKb [18] | also measured
COc1cc2nc(N3CCN(C(=O)C4COc5ccccc5O4)[C@H]4CCCC[C@H]43)nc(N)c2cc1OC (relative stereo) [CYCLODOXAZOSIN] | 2.6 µM | 0.96 µM | 0.000417 µM | > 10 µM | 1.46 µM | Active | 1.86 µM | 7.21 | 1.86 µM | 0.85 µM | 0.57 µM | > 10 µM | 0.00017 µM | 0.00282 µM | Active | 8.3 | Activity (PC-3 [3]): 21%; Activity (PC-3 [5]): Active; EC50 (LNCaP [10]): 1.42 µM; Kb [11]: 0.0407 µM; Activity (PC-3 [12]): Dose-dependent effect; Activity (PC-3 [17]): Active
COc1cc2nc(N(C)CCCCCCN(C)C(=O)C3COc4ccccc4O3)nc(N)c2cc1OC (centres undefined) |  | 9.25 µM | 0.000933 µM |  | 9.8 µM |  | 10 µM | 8.51 |  | 8.4 µM | 4.61 µM | 10 µM | 0.00158 µM | 0.00186 µM |  | 8.35 | EC50 (DU-145 [19]; du-145): 10 µM; pKb [20]: 8.64; EC50 (LNCaP [21]; lncap): 10 µM
COc1cc2nc(N3CCN(C(=O)C4COc5ccccc5O4)CC3)nc(N)c2cc1OC (centres undefined) [DOXAZOSIN] | > 100 µM | 37.4 µM |  | 40.4 µM | 43 µM | Active | > 100 µM |  | > 100 µM | 38.6 µM | 28.1 µM | 40.4 µM |  |  | Active |  | EC50 (DU-145 [19]; Homo sapiens, DU-145, 24 h): > 100 µM; EC50 (LNCaP [21]; Homo sapiens, LNCaP, 24 h, read-out: EC50): 100 µM
